Here are results for 2 molecules from ChEMBL document CHEMBL5034012, “Procainamide-SAHA Fused Inhibitors of hHDAC6 Tackle Multidrug-Resistant Malaria Parasites” (J Med Chem, 2021).

Molecules are shown by their SMILES. The source made the active and inactive calls. No cut-off for these calls is given here.

In assay [1] the test system is Plasmodium falciparum. Nature of the assay: Antiplasmodial activity against Plasmodium falciparum stage IIb-III gametocytes assessed as abnormal morphology by measuring rounded/swollen at highest concentration measured after 72 hrs using Geimsa staining based assay. Format: functional. In short, it runs like this: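 Day-4 stage IIb-III gametocytes (asexuals removed by N-acetyl glucosamine), about 1% gametocytemia at 2% hematocrit, treated 72h at 10, 5, 1 or 0.5 µM against 0.1% DMSO. Then washed and recultured with daily medium changes. Morphology and parasitemia scored daily on Giemsa-stained thin smears.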

Assay [2] concerns Plasmodium falciparum. Nature of the assay: Antiplasmodial activity against Plasmodium falciparum late stage IV-V gametocytes assessed as reduction in number of exflagellation centers in at 1 to 10 uM treated for 72 hrs. Format: functional, organism-based. The conditions noted are these: dose 1-10 µM. Put shortly: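 Synchronous gametocytes induced; asexual forms removed with N-acetyl glucosamine for 5 days. Day-9 stage IV-V gametocytes, about 1% gametocytemia at 2% hematocrit, treated 72h at 10, 5, 1 or 0.5 µM against 0.1% DMSO. Then washed and recultured with daily medium changes. […], pelleted cells mixed 1:1 with human serum. Exflagellation centers counted over ≥10 fields at 40× within one hour. Two independent experiments; one-way ANOVA.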

Assay [3] deals with T1, Protein deacetylase HDAC6 (Homo sapiens, UniProt Q9UBN7).
T1 sequence (Q9UBN7 whole entry): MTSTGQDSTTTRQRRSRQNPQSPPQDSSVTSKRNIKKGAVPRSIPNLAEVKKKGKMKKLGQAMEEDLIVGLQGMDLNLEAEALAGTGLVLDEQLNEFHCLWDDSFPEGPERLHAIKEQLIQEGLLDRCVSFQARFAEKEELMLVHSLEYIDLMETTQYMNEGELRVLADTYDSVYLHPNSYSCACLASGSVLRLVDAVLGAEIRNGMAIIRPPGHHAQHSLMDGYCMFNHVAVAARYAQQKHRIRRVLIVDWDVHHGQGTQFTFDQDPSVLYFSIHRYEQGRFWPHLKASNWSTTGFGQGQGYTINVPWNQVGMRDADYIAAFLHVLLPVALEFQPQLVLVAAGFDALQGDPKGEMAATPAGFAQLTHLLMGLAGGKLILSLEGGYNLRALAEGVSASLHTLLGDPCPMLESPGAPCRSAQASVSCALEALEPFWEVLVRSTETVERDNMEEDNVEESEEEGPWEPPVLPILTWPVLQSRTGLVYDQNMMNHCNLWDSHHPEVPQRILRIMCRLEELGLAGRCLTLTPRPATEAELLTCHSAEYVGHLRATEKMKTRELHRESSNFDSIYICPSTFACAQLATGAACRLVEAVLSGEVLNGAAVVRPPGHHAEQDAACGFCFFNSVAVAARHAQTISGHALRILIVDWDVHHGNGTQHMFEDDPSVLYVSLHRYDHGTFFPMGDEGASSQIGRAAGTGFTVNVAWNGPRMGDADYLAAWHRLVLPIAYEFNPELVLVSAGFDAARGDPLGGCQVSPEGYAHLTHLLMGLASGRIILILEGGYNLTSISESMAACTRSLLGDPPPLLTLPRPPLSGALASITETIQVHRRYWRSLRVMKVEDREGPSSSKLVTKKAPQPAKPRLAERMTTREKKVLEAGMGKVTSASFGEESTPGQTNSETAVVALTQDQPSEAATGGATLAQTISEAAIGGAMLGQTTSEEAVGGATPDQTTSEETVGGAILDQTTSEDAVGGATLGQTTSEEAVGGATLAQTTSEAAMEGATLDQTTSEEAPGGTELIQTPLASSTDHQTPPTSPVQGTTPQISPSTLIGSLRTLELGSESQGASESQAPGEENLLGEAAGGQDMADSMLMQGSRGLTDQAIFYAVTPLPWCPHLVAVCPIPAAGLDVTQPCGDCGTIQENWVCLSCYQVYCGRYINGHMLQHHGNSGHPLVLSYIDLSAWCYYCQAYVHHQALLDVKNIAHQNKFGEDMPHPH
The assay can be described thus: Inhibition of human recombinant HDAC6 using Tosyl-Gly-ProLys(Ac)-AMC as substrate measured after 60 mins by fluorescence assay.

Another assay addresses Histone deacetylase 1 (Homo sapiens, UniProt Q13547). The assay can be described thus: Inhibition of human recombinant HDAC1 using Tosyl-Gly-ProLys(Ac)-AMC as substrate measured after 60 mins by fluorescence assay.
Another assay concerns the target Histone deacetylase 2 (Homo sapiens, UniProt Q92769). The assay can be described thus: Inhibition of human recombinant HDAC2 using Tosyl-Gly-ProLys(Ac)-AMC as substrate measured after 60 mins by fluorescence assay.
In assay [4] the test system is Plasmodium falciparum. The assay can be described thus: Antiplasmodial activity against asynchronous asexual culture of Plasmodium falciparum NF54 assessed as parasite growth inhibition. Format: functional, organism-based. Put shortly: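 Asynchronous asexual NF54 cultures exposed to 7-point, 2-step serial dilutions starting at 500nM. DHA served as positive control, DMSO as negative. IC50 interpolated from three independent experiments run in triplicate.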

Assay [5] has as its system Plasmodium falciparum. The assay can be described thus: Antiplasmodial activity against Plasmodium falciparum 3D7 assessed as DNA damage in trophozoite stage measured upto 72 hrs using Geimsa stain based parasite reduction rate assay. Format: functional, organism-based. The following applies: time hrs <=72.
For assay [6], the system named is Plasmodium falciparum. The assay can be described thus: Antiplasmodial activity against synchronized ring stage Plasmodium falciparum 3D7 assessed as parasite reduction over one cycle upto 48 hrs at 10 times IC50 concentration. Format: functional. The following applies: time hrs <=48. Put shortly: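 3D7 culture of mostly rings exposed to drug for 6, 24, 48, 72 or 96h. Then washed, serially diluted 1/3 in fresh RBC and grown 3 weeks. Growth read by SYBR-green I. Number of wells with growth used to back-calculate viable parasites at each time point and derive growth parameters. One experiment, run in duplicate.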

Assay [7] has as its system Plasmodium falciparum. Nature of the assay: Inhibition of trophozoite-stage Plasmodium falciparum HDAC in using nuclear extract assessed as H4K16 hyperacetylation at 10 times IC50 concentration incubated for 4 hrs by Western blot analysis. The conditions noted are these: in the assay text read “total extract” for “nuclear extract”. In short, it runs like this:
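Parasites exposed 4h at 10× IC50, with CQ and 0.1% DMSO as controls. Saponin-lysed (0.15%) and extracted in Laemmli/DTT buffer; 5.10⁶ parasites loaded per lane. Blots probed with anti-H4K16Ac (1/500) and anti-H3 (1/1000). H4K16Ac band intensity normalized to H3. Three independent experiments.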
On the technique in general: Immunoblotting shows a protein as a band on a membrane.

The test system of assay [8] is Plasmodium falciparum. The assay can be described thus: Antiplasmodial activity against ring stage Plasmodium falciparum 3D7 assessed as defective parasite division at 10 times IC50 concentration incubated for 24 hrs by transmission electron microscopy. Format: functional, organism-based. Put shortly:
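Harvested with Plasmagel and fixed in 4% PFA/0.1% glutaraldehyde. Gelatin-embedded; 60nm ultrathin sections. Anti-H3 (1/100) labelled with 10nm protein A-gold. Stained with methylcellulose/0.4% uranyl acetate and imaged by TEM at 120 kV.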

The test system of the next assay is HepG2. Nature of the assay: cells. Format: functional, cell-based. The following applies: Homo sapiens, HepG2, 72 h.
In assay [9] the test system is Plasmodium falciparum. Nature of the assay: Antiplasmodial activity against Plasmodium falciparum 3D7 assessed as time to kill initial parasite load at 10 times IC50 concentration. Format: functional. In short, it runs like this:
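Parasite reduction rate assay on 3D7 cultures containing mostly rings, with DHA and pyrimethamine as references. Exposure windows of 6, 24, 48, 72 and 96h; cells then washed, serially diluted 1/3 in fresh RBC and grown 3 weeks before SYBR-green I read-out. Number of wells with growth gives viable parasites per time point, per Sanz et al. One experiment in duplicate.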

A further assay concerns the target Histone deacetylase. The assay can be described thus: Inhibition of human HDAC using human HeLa cell nuclear extract measured after 60 mins by fluorescence assay. Format: tissue-based.

Sequence of Histone deacetylase 1 (Q13547 whole entry): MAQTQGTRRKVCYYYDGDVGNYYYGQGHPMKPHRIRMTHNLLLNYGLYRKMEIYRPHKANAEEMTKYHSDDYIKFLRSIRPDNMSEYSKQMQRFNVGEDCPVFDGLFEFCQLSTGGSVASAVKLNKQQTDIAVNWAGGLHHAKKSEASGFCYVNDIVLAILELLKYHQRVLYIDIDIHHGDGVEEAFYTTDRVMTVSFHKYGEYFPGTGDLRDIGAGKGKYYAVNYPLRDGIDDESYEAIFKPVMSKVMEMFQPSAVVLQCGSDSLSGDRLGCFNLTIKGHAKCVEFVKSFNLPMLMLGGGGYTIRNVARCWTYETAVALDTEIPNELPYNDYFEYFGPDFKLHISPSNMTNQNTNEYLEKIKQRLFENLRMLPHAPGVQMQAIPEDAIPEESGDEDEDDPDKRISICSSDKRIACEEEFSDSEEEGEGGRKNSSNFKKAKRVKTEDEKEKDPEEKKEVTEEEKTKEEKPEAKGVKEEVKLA
Sequence of Histone deacetylase 2 (Q92769 whole entry): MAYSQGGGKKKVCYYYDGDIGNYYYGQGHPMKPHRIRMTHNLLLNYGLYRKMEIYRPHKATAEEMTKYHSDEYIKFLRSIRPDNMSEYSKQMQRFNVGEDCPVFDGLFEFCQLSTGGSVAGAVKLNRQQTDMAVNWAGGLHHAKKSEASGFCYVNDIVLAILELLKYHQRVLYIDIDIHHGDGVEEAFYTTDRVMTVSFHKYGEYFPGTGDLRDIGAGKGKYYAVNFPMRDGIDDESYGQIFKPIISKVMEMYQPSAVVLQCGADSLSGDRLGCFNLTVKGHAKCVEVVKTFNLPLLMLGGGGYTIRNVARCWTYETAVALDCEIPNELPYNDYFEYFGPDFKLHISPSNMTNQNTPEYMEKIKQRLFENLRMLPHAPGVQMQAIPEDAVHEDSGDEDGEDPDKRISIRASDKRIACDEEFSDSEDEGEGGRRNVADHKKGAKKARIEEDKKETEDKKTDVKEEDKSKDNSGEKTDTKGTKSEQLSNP

For orientation: IC50 means the concentration at which inhibition is half-maximal. As for `O=C(CCCCCCC(=O)Nc1ccc(C(=O)NC2CCNCC2)cc1)NO`, the Activity result with Plasmodium falciparum [1] is “<=90%”. For the same molecule, the result with Plasmodium falciparum [2], with Plasmodium falciparum [5] and in the assay on Plasmodium falciparum [8] was Active. Also, the IC50 in assay [3] was 19 nM; at Histone deacetylase 1, 150 nM; at Histone deacetylase 2, 270 nM; in the assay with Plasmodium falciparum [4], 52 nM; with HepG2 it was 230000 nM; on Histone deacetylase, 140 nM. For the same molecule, the “log(activity)” value in the assay with Plasmodium falciparum [6] is given as 4.22. Further, the fold change (FC) in the assay on Plasmodium falciparum [7] was found to be 6. For the same molecule, the LT99.9 in the assay with Plasmodium falciparum [9] was 34.3 h.
`CCN(CC)CCNC(=O)c1ccc(NC(=O)CCCCCCC(=O)NO)cc1`: the Activity entry in the assay on Plasmodium falciparum [1] was “<=90%”. The result with Plasmodium falciparum [2], with Plasmodium falciparum [5] and with Plasmodium falciparum [8] was Active. The IC50 in [3] was found to be 14 nM; at Histone deacetylase 1 it was 70 nM; at Histone deacetylase 2 it was 80 nM; in the assay with Plasmodium falciparum [4] it was 41 nM; in the assay with HepG2, 8400 nM; against Histone deacetylase, 60 nM. Further, in the assay on Plasmodium falciparum [6], the “log(activity)” value came out at 3.8. In addition, in the assay on Plasmodium falciparum [7], the fold change (FC) turned out to be 6. In the assay with Plasmodium falciparum [9], the LT99.9 was 40.3 h.
